Active and inactive are the calls of the source. The rule behind the calls is not given here.
How the values were obtained:
[1] = Reduction in PRKAA2 gene expression in human Hep2 cells at 50 ug/ml incubated for 24 hrs by real-time PCR method; format: functional, cell-based; conditions: HEp-2
In short: (§1)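 HEp-2 cells were treated 24 h at 10 or 50 µg/mL. Total RNA was extracted with Trizol, and 2 µg was reverse-transcribed. 50 ng cDNA went into TaqMan real-time PCR with beta-actin as endogenous control. Relative expression was calculated by the ∆∆CT method. Each experiment was run three times.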

HEp-2 [2] = assay: Induction of cell cycle arrest in human Hep2 cells assessed accumulation at S phase at 10 ug/ml incubated for 24 hrs by propidium iodide staining based flow cytometry (reference value: 21.06%); format: functional
[3] = Reduction in PRKAA2 gene expression in human Hep2 cells at 10 ug/ml incubated for 24 hrs by real-time PCR method; format: functional, cell-based; conditions: HEp-2; in short: as §1
HEp-2 [4] = assay: Induction of cell cycle arrest in human Hep2 cells assessed accumulation at G2/M phase at 50 ug/ml incubated for 24 hrs by propidium iodide staining based flow cytometry (reference value: 7.82%); format: functional
[5] = Reduction in PRKAA1 gene expression in human Hep2 cells at 10 ug/ml incubated for 24 hrs by real-time PCR method; format: functional, cell-based; conditions: HEp-2; in short: as §1
THP-1 [6] = assay: Cytotoxicity against human THP1 cells assessed as cell viability at 50 ug/ml incubated for 24 hrs by MTS assay; format: functional; conditions: THP-1, 24 h, read-out: Activity
In short: (§2)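 Cells were held at 37 °C, 5% CO2 in humid air. HEp-2 (5 x 10³/well) and HCT-8 (7 x 10³/well) grew in DMEM + 10% heat-inactivated FBS and got compound (binary dilutions) 24 h after seeding. THP-1 (5 x 10³ cells, RPMI-1640 + 10% FBS) were added directly to the dilutions. Exposure lasted 24 h. MTS (CellTiter 96 AQueous One) read-out was absorbance at 490 nm.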

HEp-2 [7] = assay: Induction of cell cycle arrest in human Hep2 cells assessed accumulation at G2/M phase at 10 ug/ml incubated for 24 hrs by propidium iodide staining based flow cytometry (reference value: 7.82%); format: functional
[8] = Reduction in PRKAA1 gene expression in human Hep2 cells at 50 ug/ml incubated for 24 hrs by real-time PCR method; format: functional, cell-based; conditions: HEp-2; in short: as §1
HCT-8 [9] = assay: Induction of apoptosis in human HCT8 cells assessed early apoptosis level at 50 ug/ml incubated for 24 hrs by annexin V-FITC and propidium iodide staining based flow cytometry (reference value: 0.75%); format: functional
HEp-2 [10] = assay: Induction of cell cycle arrest in human Hep2 cells assessed accumulation at S phase at 50 ug/ml incubated for 24 hrs by propidium iodide staining based flow cytometry (reference value: 21.06%); format: functional
[11] = Cytotoxicity against human HCT8 cells assessed as cell viability at 50 ug/ml incubated for 24 hrs by MTS assay; format: functional; conditions: HCT-8, 24 h, read-out: Activity; in short: as §2
[12] = Cytotoxicity against human Hep2 cells assessed as cell viability at 25 ug/ml incubated for 24 hrs by MTS assay; format: functional; conditions: HEp-2, 24 h, read-out: Activity; in short: as §2
[13] = Cytotoxicity against human Hep2 cells assessed as cell viability at 12.5 ug/ml incubated for 24 hrs by MTS assay; format: functional; conditions: HEp-2, 24 h, read-out: Activity; in short: as §2
HCT-8 [14] = assay: Induction of apoptosis in human HCT8 cells assessed late apoptosis level at 50 ug/ml incubated for 24 hrs by annexin V-FITC and propidium iodide staining based flow cytometry (reference value: 4.8%); format: functional
[15] = Cytotoxicity against human HCT8 cells assessed as cell viability at 25 ug/ml incubated for 24 hrs by MTS assay; format: functional; conditions: HCT-8, 24 h, read-out: Activity; in short: as §2
[16] = Cytotoxicity against human Hep2 cells assessed as cell viability at 50 ug/ml incubated for 24 hrs by MTS assay; format: functional; conditions: HEp-2, 24 h, read-out: Activity; in short: as §2
HEp-2 [17] = assay: Induction of cell cycle arrest in human Hep2 cells assessed accumulation at G0/G1 phase at 10 ug/ml incubated for 24 hrs by propidium iodide staining based flow cytometry (reference value: 74.51%); format: functional
HEp-2 [18] = assay: Induction of cell cycle arrest in human Hep2 cells assessed accumulation at G2/M phase incubated for 24 hrs by propidium iodide staining based flow cytometry; format: functional
THP-1 [19] = assay: Cytotoxicity against human THP1 cells assessed as cell viability at 25 ug/ml incubated for 24 hrs by MTS assay; format: functional; conditions: THP-1, 24 h, read-out: Activity; in short: as §2
[20] = Cytotoxicity against human HCT8 cells assessed as cell viability at 12.5 ug/ml incubated for 24 hrs by MTS assay; format: functional; conditions: HCT-8, 24 h, read-out: Activity; in short: as §2
HCT-8 [21] = assay: Induction of apoptosis in human HCT8 cells assessed viable cells level at 50 ug/ml incubated for 24 hrs by annexin V-FITC and propidium iodide staining based flow cytometry (reference value: 93.3%); format: functional
HCT-8 [22] = assay: Induction of apoptosis in human HCT8 cells assessed necrosis level at 50 ug/ml incubated for 24 hrs by annexin V-FITC and propidium iodide staining based flow cytometry (reference value: 1.12%); format: functional
THP-1 [23] = assay: Cytotoxicity against human THP1 cells assessed as cell viability at 12.5 ug/ml incubated for 24 hrs by MTS assay; format: functional; conditions: THP-1, 24 h, read-out: Activity; in short: as §2
HEp-2 [24] = assay: Induction of cell cycle arrest in human Hep2 cells assessed accumulation at G0/G1 phase at 50 ug/ml incubated for 24 hrs by propidium iodide staining based flow cytometry (reference value: 74.51%); format: functional

Row | SMILES | Activity [1] | Activity (HEp-2 [2]) [%] | Activity [3] | Activity (HEp-2 [4]) [%] | Activity [5] | viability at 50 µg/mL (THP-1 [6]) [%] | Activity (HEp-2 [7]) [%] | Activity [8] | Activity (HCT-8 [9]) [%] | Activity (HEp-2 [10]) [%] | viability at 50 µg/mL [11] [%] | viability at 25 µg/mL [12] [%] | viability at 12.5 µg/mL [13] [%] | Activity (HCT-8 [14]) [%] | viability at 25 µg/mL [15] [%] | viability at 50 µg/mL [16] [%] | Activity (HEp-2 [17]) [%] | Activity (HEp-2 [18]) | viability at 25 µg/mL (THP-1 [19]) [%] | viability at 12.5 µg/mL [20] [%] | further results
1 | Cc1cs/c(=N\C(=O)c2cnn(C)c2)n1-c1ccc(Br)cc1 | Active | 21.45 | Active | 19.45 | Active | 41.6 | 7.76 | Active | 4.47 | 24.2 | 89.4 | 95 | 100 | 3.44 | 97 | 85 | 74.24 | Dose-dependent effect | 87.6 | 100 | Activity (HCT-8 [21]): 89.4%; Activity (HCT-8 [22]): 2.66%; viability at 12.5 µg/mL (THP-1 [23]): 97%; Activity (HEp-2 [24]): 63.34%
2 | Cn1cc(C(=O)NC(=S)Nc2ccc(I)cc2)cn1 | Active | 17.26 | Active | 15.88 | Active | 35.2 | 11.98 | Active | 2.31 | 24.79 | 93.3 | 100 | 100 | 3.1 | 100 | 93 | 71.62 | Dose-dependent effect | 79.3 | 100 | Activity (HCT-8 [21]): 93.3%; Activity (HCT-8 [22]): 1.25%; viability at 12.5 µg/mL (THP-1 [23]): 100%; Activity (HEp-2 [24]): 74.24%
3 | Cn1cc(C(=O)NC(=S)Nc2ccccc2I)cn1 | Active | 21.88 | Active | 15.92 | Active | 31.3 | 6.86 | Active | 2.01 | 18.14 | 91.8 | 100 | 100 | 3.75 | 100 | 90 | 76.4 | Dose-dependent effect | 84 | 100 | Activity (HCT-8 [21]): 91.8%; Activity (HCT-8 [22]): 2.49%; viability at 12.5 µg/mL (THP-1 [23]): 100%; Activity (HEp-2 [24]): 67.6%
